This note sets out measurements from ChEMBL document CHEMBL1140577, “Anticancer and anti-inflammatory activities of 1,8-naphthyridine-3-carboxamide derivatives” (Bioorg Med Chem Lett, 2007).

SMILES strings stand for the structures. The source made the active and inactive calls. The rule behind the calls is not given here. A value given as a limit tells only on which side of the number the result lay.

One assay concerns PA-1. The assay can be described thus: Cytotoxicity against human PA1 cells after 72 hrs by MTT assay. The class given is functional, cell-based. The conditions noted are these: PA-1, 72 h. The method, boiled down: (§1)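 5000–10,000 cells seeded per well and exposed for 72 h in a CO₂ incubator to five concentrations, the highest 10 µM (top soluble). MTT (125 µg) added for 3 h, then lysed with 10% SDS–0.01 N HCl for 1 h. Absorbance read at 540 nm. % cytotoxicity = (1 − (treated−blank)/control)×100.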
Background: Formazan colour is commonly taken as a measure of viable cells.

Another assay has as its system DU-145. The assay can be described thus: Cytotoxicity against human DU145 cells after 72 hrs by MTT assay. The class given is functional, cell-based. Conditions: DU-145, 72 h. The method, boiled down:
as §1

The subject of another assay is KB. Nature of the assay: Cytotoxicity against human KB cells after 72 hrs by MTT assay. In kind it is functional, cell-based. The procedure, abridged:
as §1

A further assay concerns SW-620. The assay can be described thus: Cytotoxicity against human SW620 cells after 72 hrs by MTT assay. The conditions noted are these: SW-620, 72 h. The class given is functional, cell-based. The procedure, abridged:
as §1

The test system of a further assay is HBL-100. Nature of the assay: Cytotoxicity against human HBL100 cells after 72 hrs by MTT assay. The class given is functional, cell-based. Conditions: HBL-100, 72 h. The method, boiled down:
as §1

A further assay concerns A549. The assay can be described thus: Cytotoxicity against human A549 cells after 72 hrs by MTT assay. The conditions noted are these: A549, 72 h. The class given is functional, cell-based. The procedure, abridged: as §1
A short description of assay [1]: Cytotoxicity against human MIA PaCa cells after 72 hrs by MTT assay. The class given is functional, cell-based. The method, boiled down:
as §1

The subject of a further assay is K562. The assay can be described thus: Cytotoxicity against human K562 cells after 72 hrs by MTT assay. The class given is functional, cell-based. The conditions noted are these: K562, 72 h. The procedure, abridged:
as §1

In the next assay the test system is NIH3T3 (Mus musculus). The assay can be described thus: Cytotoxicity against mouse NIH3T3 cells after 72 hrs by MTT assay. The conditions noted are these: NIH3T3, 72 h.
Assay [2] in a line: Antiinflammatory activity assessed as inhibition of IL1-beta secretion in LPS-induced C57BL/6 mouse dendritic cells after 24 hrs by ELISA. In kind it is functional, Dendritic cell. The method, boiled down:
(§2)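 DCs grown from femoral bone marrow of 8–12-week-old C57BL/6 mice in RPMI-1640 with 10% FBS and rmGM-CSF (20 ng/ml), 37 °C, 5% CO₂. Immature DCs stimulated with LPS (100 ng/ml) and exposed to compounds (0.001–10 µg/ml range) for 24 h. Cytokine in supernatant quantified by ELISA. % change = (B−A)/A×100, where A is LPS-stimulated DCs without compound.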
For orientation: An ELISA detects its analyte on a solid surface through an enzyme-linked reagent.

The nature of assay [3]: Antiinflammatory activity assessed as inhibition of TNFalpha secretion in LPS-induced C57BL/6 mouse dendritic cells at 1 ug/mL after 24 hrs by ELISA. The class given is functional. The conditions noted are these: C57BL/6, Dendritic cell. The method, boiled down: as §2
For assay [4], the system named is Dendritic cell. The assay can be described thus: Antiinflammatory activity assessed as inhibition of IP-10 secretion in LPS-induced C57BL/6 mouse dendritic cells after 24 hrs by ELISA. In kind it is functional, cell-based. The method, boiled down:
as §2

Assay [5] deals with Dendritic cell. Nature of the assay: Myeloprotective activity assessed as stimulation of MIP1 secretion in mouse dendritic cells after 24 hrs by ELISA relative to basal level. In kind it is functional, cell-based. The method, boiled down:
(§3)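 Murine bone-marrow-derived dendritic cells, not LPS-stimulated, incubated with compounds at 0.1 and 1 µg/ml for 24 h. MIP-1α, CCL22 and TNF-α in culture supernatants measured by ELISA. % change = (B−A)/A×100 against untreated DCs.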

Assay [6] has as its system Dendritic cell. Nature of the assay: Myeloprotective activity assessed as inhibition of CCL22 secretion in mouse dendritic cells after 24 hrs by ELISA. The class given is functional, cell-based. The method, boiled down:
as §3

Assay [7] has as its system Dendritic cell. The assay can be described thus: Myeloprotective activity assessed as inhibition of TNFalpha secretion in mouse dendritic cells after 24 hrs by ELISA relative to basal level. In kind it is functional, cell-based. The method, boiled down: as §3

The IC50 is the concentration needed to halve the response being measured. A lower IC50 goes with greater potency. `C#CCn1cc(C(=O)NCCCOC(=O)[C@H]2CCCN2C(=O)OC(C)(C)C)c(=O)c2ccc(C)nc21`: the half-maximal inhibitory concentration (IC50) in the assay with PA-1 was more than 10 µM; with DU-145, more than 10 µM; in the assay with KB, 3.7 µM; with SW-620, more than 10 µM; in the assay with HBL-100, more than 10 µM; in the assay on A549, more than 10 µM. The IC50 (in assay [1]; with K562; in the assay on NIH3T3 (Mus musculus)) was more than 10 µM throughout.
A word on the Inhibition: it is the percentage by which the read-out fell short of the control. For `C#CCn1cc(C(=O)NCCCOC(=O)[C@H]2OC(C)(C)N(C(=O)OC(C)(C)C)[C@@H]2c2ccccc2)c(=O)c2cccnc21`, the Inhibition in [2] is listed as more than 50%.
For orientation: inhibition means the change of the read-out against control, counted positive when it falls. As for `C#CCn1cc(C(=O)NCCCOC(=O)CNC(=O)OC(C)(C)C)c(=O)c2ccc(Cl)nc21`, the inhibition at 1 µg/mL in assay [3] was more than 50%. Also, the result in the assay on Dendritic cell [4], with Dendritic cell [5], in the assay with Dendritic cell [6] and with Dendritic cell [7] was Active.
On to `C#CCn1cc(C(=O)NCCCOC(=O)[C@H](C)NC(=O)OC(C)(C)C)c(=O)c2ccc(Cl)nc21`, for which the IC50 in the assay on PA-1 is more than 10 µM; with DU-145, more than 10 µM; with KB, more than 10 µM; with SW-620, more than 10 µM; in the assay with HBL-100, 5.4 µM; in the assay with A549 it was more than 10 µM. For the same compound, the IC50 is more than 10 µM in assay [1], more than 10 µM with K562 and 9.2 µM in the assay on NIH3T3 (Mus musculus). In addition, the result in the assay with Dendritic cell [5], in the assay on Dendritic cell [6] and in the assay with Dendritic cell [7] was Active.
As to `C#CCn1cc(C(=O)NCCCOC(=O)[C@@H](O)[C@@H](N)c2ccccc2)c(=O)c2ccc(Cl)nc21`, the Inhibition in [2] is more than 50%.
As for `C#CCn1cc(C(=O)N[C@@H](C)CCOC(=O)[C@H](C)NC(=O)OC(C)(C)C)c(=O)c2ccc(Cl)nc21`, the concentration for half-maximal inhibition (IC50) in the assay on PA-1 was 4.9 µM; in the assay on DU-145, more than 10 µM; in the assay with KB, 8.3 µM; in the assay on SW-620, more than 10 µM; with HBL-100, more than 10 µM; with A549, more than 10 µM. Moreover, the IC50 (in assay [1]; in the assay with K562; with NIH3T3 (Mus musculus)) was more than 10 µM in each case.
Regarding `C#CCn1cc(C(=O)NCCCOC(=O)[C@H]2OC(C)(C)N(C(=O)OC(C)(C)C)[C@@H]2c2ccccc2)c(=O)c2ccc(Cl)nc21`, the IC50 is 6 µM in the assay with PA-1; more than 10 µM with DU-145; more than 10 µM with KB; 3.96 µM in the assay on SW-620; 1.37 µM with HBL-100; more than 10 µM in the assay on A549. For the same compound, the IC50 (in assay [1]; in the assay with K562; in the assay with NIH3T3 (Mus musculus)) was more than 10 µM throughout. The inhibition at 1 µg/mL in assay [3] was more than 50%. Further, in assay [2], the Inhibition was more than 50%.
Regarding `C#CCn1cc(C(=O)N[C@@H](C)CCOC(=O)[C@H]2CCCN2C(=O)OC(C)(C)C)c(=O)c2ccc(Cl)nc21`, the IC50 was 5.2 µM with PA-1; more than 10 µM in the assay on DU-145; 6.6 µM in the assay with KB; 3.3 µM in the assay with SW-620; 8.4 µM in the assay on HBL-100; more than 10 µM in the assay on A549. Besides, the IC50 (in assay [1]; with K562; in the assay on NIH3T3 (Mus musculus)) was more than 10 µM throughout.
In the case of `C#CCn1cc(C(=O)NCCCOC(=O)[C@H]2CCCN2C(=O)OC(C)(C)C)c(=O)c2ccc(Cl)nc21`, the IC50 in the assay with PA-1 is more than 10 µM; with DU-145, more than 10 µM; with KB it was more than 10 µM; in the assay with SW-620 it was more than 10 µM; in the assay with HBL-100 it was 3.7 µM; in the assay with A549, more than 10 µM. Besides, the IC50 was 7.6 µM in [1], more than 10 µM in the assay with K562 and 8.4 µM in the assay on NIH3T3 (Mus musculus). Further, the inhibition at 1 µg/mL in [3] was more than 50%. In addition, the outcome with Dendritic cell [4], with Dendritic cell [5], with Dendritic cell [6] and in the assay on Dendritic cell [7] was Active.
With `C#CCn1cc(C(=O)NCCCOC(=O)CNC(=O)OC(C)(C)C)c(=O)c2cccnc21`, the IC50 in the assay on PA-1 was 9 µM; with DU-145, more than 10 µM; in the assay on KB, 7 µM; in the assay on SW-620, more than 10 µM; with HBL-100 it was more than 10 µM; in the assay on A549, more than 10 µM. Further, the IC50 (in [1]; with K562; in the assay on NIH3T3 (Mus musculus)) was more than 10 µM throughout.
Turning to `C#CCn1cc(C(=O)NCCCOC(=O)[C@@H](O)[C@@H](NC(=O)OC(C)(C)C)c2ccccc2)c(=O)c2ccc(Cl)nc21`, the concentration for half-maximal inhibition (IC50) in the assay on PA-1 is more than 10 µM; in the assay on DU-145, more than 10 µM; in the assay with KB, more than 10 µM; with SW-620, 3 µM; with HBL-100 it was more than 10 µM; in the assay with A549, more than 10 µM. The IC50 was more than 10 µM in assay [1], more than 10 µM in the assay on K562 and 7.84 µM in the assay on NIH3T3 (Mus musculus). In addition, in assay [3], the inhibition at 1 µg/mL is more than 50%. Besides, the result in the assay with Dendritic cell [4] was Active.
